Experimental data reported in ChEMBL document CHEMBL1132919, “Structure-activity studies for a novel series of tricyclic substituted hexahydrobenz[e]isoindole alpha(1A) adrenoceptor antagonists as potential agents for the symptomatic treatment of benign prostatic hyperplasia (BPH)” (J Med Chem, 2000).

Tests used:
[1] = species on record: Rattus norvegicus; assay: Antagonist dissociation constant in rat vas deferens, number of determinations => 3.; settings: read-out: pA2 (converted)
[2] = target: T1, Alpha-1D adrenergic receptor (Rattus norvegicus, UniProt P23944); assay: In vitro binding affinity using [3H]prazosin as radioligand against adrenoceptor alpha 1d expressed in LTK cell; assay type: cell-based
T1 sequence (P23944 whole entry): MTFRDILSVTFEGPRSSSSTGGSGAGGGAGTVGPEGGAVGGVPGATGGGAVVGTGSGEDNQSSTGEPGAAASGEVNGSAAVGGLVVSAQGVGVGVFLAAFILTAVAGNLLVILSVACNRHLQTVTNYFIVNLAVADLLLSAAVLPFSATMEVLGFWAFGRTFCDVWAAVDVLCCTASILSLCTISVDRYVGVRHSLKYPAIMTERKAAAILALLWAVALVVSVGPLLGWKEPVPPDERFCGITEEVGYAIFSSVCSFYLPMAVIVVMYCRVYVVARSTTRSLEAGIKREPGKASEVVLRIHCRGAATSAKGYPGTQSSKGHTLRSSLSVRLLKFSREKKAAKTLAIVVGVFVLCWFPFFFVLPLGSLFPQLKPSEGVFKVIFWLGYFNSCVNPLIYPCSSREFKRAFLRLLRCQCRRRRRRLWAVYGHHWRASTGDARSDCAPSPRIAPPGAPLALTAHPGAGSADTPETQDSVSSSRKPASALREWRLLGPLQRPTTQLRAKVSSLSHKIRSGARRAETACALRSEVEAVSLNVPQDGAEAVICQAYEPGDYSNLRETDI
Summary of the method: (§1)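 Membranes from mouse LTK- fibroblasts stably expressing cloned hamster α1B or rat α1D, grown in roller bottles, frozen in liquid N2 and stored at -70 °C. Incubated with [3H]-prazosin ~200 pM, ~0.1 mg protein per tube, in 50 mM Tris-HCl pH 7.4 for 60 min at 25 °C; nonspecific binding defined by 10^-5 M phentolamine (final).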

[3] = species on record: Rattus norvegicus; assay: Antagonist dissociation constant in rat spleen, number of determinations => 3.; settings: read-out: pA2 (converted)
[4] = species on record: Rattus norvegicus; assay: Pseudo ED50 in Spontaneously Hypertensive Rat (SHR) model. Number determinations => 3.; assay type: functional
Summary of the method: (§2)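 Male SHR (300-325 g), briefly anesthetized with Penthrane, catheterized in femoral artery (MAP) and vein (dosing). After 2.5 h recovery and a 30 min predose control period, one iv antagonist dose per rat in an ascending paradigm; MAP and HR recorded over 60 min. Trapezoidal AUC of percent change in MAP (T60 AUC); ED50 is the dose lowering MAP by 50% of normotensive.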

[5] = species on record: Canis familiaris; assay: Antagonist dissociation constant in dog prostate, number of determinations => 3.; settings: Canis lupus familiaris, Prostate gland; read-out: pA2 (converted)
[6] = target: T2, Alpha-1B adrenergic receptor (Mesocricetus auratus, UniProt P18841); assay: In vitro binding affinity using [3H]prazosin as radioligand against adrenoceptor alpha 1b expressed in LTK cell; assay type: cell-based; summary of the method: as §1
T2 sequence (P18841 whole entry): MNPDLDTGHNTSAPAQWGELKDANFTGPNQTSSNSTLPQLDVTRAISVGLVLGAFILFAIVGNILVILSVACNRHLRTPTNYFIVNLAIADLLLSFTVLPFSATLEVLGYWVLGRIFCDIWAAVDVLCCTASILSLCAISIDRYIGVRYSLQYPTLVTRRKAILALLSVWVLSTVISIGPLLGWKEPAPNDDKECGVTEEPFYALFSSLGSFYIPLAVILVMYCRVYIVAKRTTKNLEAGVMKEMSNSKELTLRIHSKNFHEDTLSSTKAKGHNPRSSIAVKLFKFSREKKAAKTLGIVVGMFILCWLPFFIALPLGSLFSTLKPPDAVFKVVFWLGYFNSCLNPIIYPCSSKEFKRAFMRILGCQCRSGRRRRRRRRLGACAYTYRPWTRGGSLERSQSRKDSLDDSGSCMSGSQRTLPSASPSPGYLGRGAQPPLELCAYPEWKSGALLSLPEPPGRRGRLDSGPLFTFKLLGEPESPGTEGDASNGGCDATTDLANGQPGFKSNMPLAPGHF

[7] = species on record: Canis familiaris; assay: (§3) Intraurethral pressure (IUP) in Beagle dogs values are expressed as pseudo pA2 values.; assay type: functional, Canis lupus familiaris, Urethra
[8] = target: T3, Alpha-1A adrenergic receptor (Rattus norvegicus, UniProt P43140); assay: In vitro binding affinity using [3H]prazosin as radioligand against adrenoceptor alpha 1A
T3 sequence (P43140 whole entry): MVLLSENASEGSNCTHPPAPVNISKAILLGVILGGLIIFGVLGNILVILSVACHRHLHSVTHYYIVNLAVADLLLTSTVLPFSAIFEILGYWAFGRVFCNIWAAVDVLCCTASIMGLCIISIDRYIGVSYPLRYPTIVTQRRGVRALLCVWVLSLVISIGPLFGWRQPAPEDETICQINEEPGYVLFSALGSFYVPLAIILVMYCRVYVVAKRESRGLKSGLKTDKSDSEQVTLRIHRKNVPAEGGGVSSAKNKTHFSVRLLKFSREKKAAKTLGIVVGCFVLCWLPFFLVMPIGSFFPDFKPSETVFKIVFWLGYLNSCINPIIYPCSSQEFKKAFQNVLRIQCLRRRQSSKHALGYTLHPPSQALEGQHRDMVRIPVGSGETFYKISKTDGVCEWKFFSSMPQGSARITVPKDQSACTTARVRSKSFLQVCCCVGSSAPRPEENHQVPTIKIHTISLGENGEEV
Summary of the method: (§4)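 Binding to pharmacologically defined α1A site in rat submaxillary gland membranes; [3H]-prazosin ~200 pM, nonspecific binding with 10^-5 M phentolamine (final); ~0.1 mg protein per tube in 50 mM Tris-HCl pH 7.4, 60 min at 25 °C.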

[9] = species on record: Cricetulus griseus; assay: Ratio between Ki(alpha-1b)/Ki(alpha1A)
[10] = species on record: Canis familiaris; assay: as §3; settings: Canis lupus familiaris, Urethra, read-out: pA2 (converted)
[11] = target: T3, Alpha-1A adrenergic receptor; assay: In vitro binding affinity using [3H]prazosin as radioligand against alpha-1A adrenergic receptor; summary of the method: as §4
[12] = species on record: Rattus norvegicus; assay: Antagonist dissociation constant in rat vas deferens; settings: read-out: pA2 (converted)
[13] = target: T2, Alpha-1B adrenergic receptor; assay: In vitro binding affinity using [3H]prazosin as radioligand against alpha-1B adrenergic receptor expressed in LTK cell; assay type: cell-based; summary of the method: as §1
[14] = species on record: Rattus norvegicus; assay: Determination of Pseudo pED50 in Spontaneously Hypertensive Rat (SHR) model. Number determinations => 3.; assay type: functional; summary of the method: as §2
[15] = species on record: Canis familiaris; assay: Antagonist dissociation constant in dog prostate; settings: Canis lupus familiaris, Prostate gland, read-out: pA2 (converted)
[16] = target: T1, Alpha-1D adrenergic receptor; assay: In vitro binding affinity using [3H]prazosin as radioligand against alpha-1D adrenergic receptor expressed in LTK cell; assay type: cell-based; summary of the method: as §1
[17] = species on record: Rattus norvegicus; assay: Antagonist dissociation constant in rat spleen; settings: read-out: pA2 (converted)
[18] = species on record: Rattus norvegicus; assay: Determination Pseudo pED50 in Spontaneously Hypertensive Rat (SHR) model; assay type: functional; summary of the method: as §2
[19] = species on record: Rattus norvegicus; assay: Pseudo ED50 in Spontaneously Hypertensive Rat (SHR) model; assay type: functional; summary of the method: as §2

Structure (SMILES)	Ki [6]	Selectivity ratio [9]	Ki [11]	Ki [13]	Ki [16]	Kb [1]	Kb [3]	SHR [4]	IUP [7]	Kb [10]	Kb [12]	Kb [17]	other results
COc1cccc2c1CC[C@H]1CN(CCn3c(=O)[nH]c4c(sc5ncc(Cl)nc54)c3=O)C[C@@H]21	35.1 nM					1.1 nM	44.7 nM	4.77	8.28				Ki [2]: 3.83 nM; Kb [5]: 0.447 nM; Ki [8]: 0.69 nM
CCOc1ccccc1OCCN[C@H](C)Cc1ccc(OC)c(S(N)(=O)=O)c1 [TAMSULOSIN]	0.2 nM					0.339 nM	0.204 nM	7.33	8.87				
COc1cc2nc(N3CCN(C(=O)C4COc5ccccc5O4)CC3)nc(N)c2cc1OC (stereo unspecified) [DOXAZOSIN]										75.9 nM	2.04 nM	0.309 nM	pED50 [18]: 6.5
COc1cc2nc(N3CCN(C(=O)C4CCCO4)CC3)nc(N)c2cc1OC (stereo unspecified) [TERAZOSIN]							2.51 nM	6.64	7.02				
COc1cc2nc(N(C)CCCNC(=O)C3CCCO3)nc(N)c2cc1OC (stereo unspecified) [ALFUZOSIN]						24.5 nM	4.9 nM	6.58	6.87				

Further lines, with some results ahead:

Ki [6]	Selectivity ratio [9]	Ki [11]	Ki [13]	Ki [16]	Structure (SMILES)	Kb [1]	Kb [3]	SHR [4]	IUP [7]	Kb [10]	Kb [12]	Kb [17]	other results
	10.4	0.59 nM	6.12 nM	0.69 nM	COc1cccc2c1CC[C@H]1CN(CCn3c(=O)[nH]c4c(sc5ncccc54)c3=O)C[C@@H]21					5.62 nM	2.24 nM	16.2 nM	pED50 [14]: 5.35; Kb [15]: 1.66 nM
4.15 nM					COc1cccc2c1CC[C@H]1CN(CCn3c(=O)[nH]c4c(sc5ccc(Cl)nc54)c3=O)C[C@@H]21								Ki [2]: 0.61 nM; Ki [8]: 0.38 nM
			3.39 nM	0.51 nM	COc1cccc2c1CC[C@H]1CN(CCn3c(=O)[nH]c4c(sc5cccnc54)c3=O)C[C@@H]21					6.76 nM	1.17 nM	12.9 nM	pED50 [19]: 5.33; Kb [15]: 0.776 nM
	2.48	2.17 nM	5.39 nM	0.68 nM	COc1cccc2c1CCC1CN(CCn3c(=O)[nH]c4c(oc5ccccc54)c3=O)CC21 (cis isomer)								
	6.07	0.28 nM	1.7 nM	0.63 nM	COc1cccc2c1CC[C@H]1CN(CCn3c(=O)[nH]c4c(sc5ccc(C(=O)N(C)C)cc54)c3=O)C[C@@H]21								
